≈ marks a conversion by molar mass, not a printed value. One block for each compound: values may come before it.
Assays:
CHO [1] = assay: Inhibition of SFLLR-NH2-induced calcium release in CHO cells at 10 uM treated prior to SFLLR-NH2 challenge […] by FLIPR assay; assay type: functional; conditions: Cricetulus griseus
Outline: (§1)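 FLIPR fluorescence assay in CHO cells. Calcium release is evoked by 1 μM SFLLR-NH₂, the PAR1-selective agonist peptide. Compound effect is given as % inhibition at 10 μM or, for competitive antagonists, as a calculated pA₂.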

Rattus norvegicus [2] = assay: Increase in occlusion time of arteriovenous shunt in Crl; OFA Sprague-Dawley rat at 40 mg/kg, po; assay type: functional
Outline: (§2)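 Anesthetized rats; extracorporeal shunt from left carotid artery to right jugular vein, silk thread in the central portion as thrombogenic substrate. A thermal microprobe on the central shunt section gives time to occlusion, seen as a sharp temperature drop. Compound given iv at 1.25 mg/kg or orally at 40 mg/kg. Result expressed as % increase in occlusion time.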

Platelet = assay: Inhibition of SFLLR-induced human platelet aggregation; assay type: functional
Rattus norvegicus [3] = assay: Increase in occlusion time of arteriovenous shunt in Crl: OFA Sprague-Dawley rat at 1.25 mg/kg, iv; assay type: functional; outline: as §2
CHO [4] = assay: Inhibition of SFLLR-NH2-induced calcium release in CHO cells treated prior to SFLLR-NH2 challenge […] by FLIPR assay; assay type: functional, cell-based; conditions: Cricetulus griseus, read-out: pA2 (converted); outline: as §1
[5] = Selectivity for PAR1 to PAR4
[6] = Selectivity for PAR1 to PAR2
[7] = Half life in rat plasma at 1 mg/kg, iv and 5 mg/kg, po; assay type: ADME, organism-based
Outline: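 Plasma half-life was measured in male rats dosed iv at 1 mg/kg and po at 5 mg/kg. The value is the mean over three rats.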

[8] = biological target: T1, Proteinase-activated receptor 1 (Homo sapiens) (UniProt P25116); assay: Antagonist activity at PAR1 expressed in Cos7 cells assessed as SFLLR-mediated SRE-luciferase activity; assay type: functional, cell-based; conditions: COS-7
T1 sequence (whole entry): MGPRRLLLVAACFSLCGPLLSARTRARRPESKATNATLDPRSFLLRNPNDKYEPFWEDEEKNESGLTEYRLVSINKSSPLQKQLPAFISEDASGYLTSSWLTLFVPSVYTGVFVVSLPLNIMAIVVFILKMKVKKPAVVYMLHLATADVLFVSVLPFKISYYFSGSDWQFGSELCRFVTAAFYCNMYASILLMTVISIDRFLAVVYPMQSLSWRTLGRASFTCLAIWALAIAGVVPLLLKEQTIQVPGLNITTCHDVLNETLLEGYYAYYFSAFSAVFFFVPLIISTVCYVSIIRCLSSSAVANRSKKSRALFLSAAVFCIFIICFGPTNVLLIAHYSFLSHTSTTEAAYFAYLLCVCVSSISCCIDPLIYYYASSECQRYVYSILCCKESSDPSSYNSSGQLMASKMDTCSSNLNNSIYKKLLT

[9] = biological target: T2, Proteinase-activated receptor 4 (Homo sapiens) (UniProt Q96RI0); assay: Antagonist activity at PAR4 expressed in Cos7 cells assessed as AYPGKF-mediated SRE-luciferase activity; assay type: functional, cell-based; conditions: COS-7
T2 sequence (whole entry): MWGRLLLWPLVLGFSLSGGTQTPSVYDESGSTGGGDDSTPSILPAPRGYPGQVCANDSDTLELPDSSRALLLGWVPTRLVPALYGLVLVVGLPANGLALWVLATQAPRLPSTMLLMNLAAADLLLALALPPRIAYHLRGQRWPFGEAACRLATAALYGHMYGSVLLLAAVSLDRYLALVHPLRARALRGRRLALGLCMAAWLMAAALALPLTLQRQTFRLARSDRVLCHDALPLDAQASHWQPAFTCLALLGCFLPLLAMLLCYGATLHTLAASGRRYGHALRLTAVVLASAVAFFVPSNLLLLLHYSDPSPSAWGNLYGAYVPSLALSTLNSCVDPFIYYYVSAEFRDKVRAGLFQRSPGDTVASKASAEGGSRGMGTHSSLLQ

[10] = biological target: Proteinase-activated receptor 2 (Homo sapiens) (UniProt P55085); assay: Antagonist activity at PAR2 expressed in Cos7 cells assessed as SLIGRl-mediated SRE-luciferase activity; assay type: functional, cell-based; conditions: COS-7
Chain of Proteinase-activated receptor 2 (Homo sapiens) (P55085 whole entry): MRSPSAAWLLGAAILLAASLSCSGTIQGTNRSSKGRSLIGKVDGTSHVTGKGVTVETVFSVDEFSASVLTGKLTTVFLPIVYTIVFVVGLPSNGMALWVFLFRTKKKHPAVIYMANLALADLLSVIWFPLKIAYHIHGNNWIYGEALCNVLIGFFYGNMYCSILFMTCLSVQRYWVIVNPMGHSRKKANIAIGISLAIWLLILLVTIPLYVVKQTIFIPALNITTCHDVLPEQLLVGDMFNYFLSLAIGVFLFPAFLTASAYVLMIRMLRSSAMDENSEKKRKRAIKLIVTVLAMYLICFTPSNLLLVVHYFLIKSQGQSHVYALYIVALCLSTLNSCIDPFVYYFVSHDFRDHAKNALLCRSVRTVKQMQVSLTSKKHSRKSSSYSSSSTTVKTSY

[11] = Clearance in rat; assay type: ADME, organism-based; conditions: in vivo
Outline: (§3)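 Rat pharmacokinetic parameters were determined on the hydrochloride salt of each compound.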

[12] = Solubility in water; assay type: physicochemical
Outline: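 Aqueous solubility was determined on the hydrochloride salt and expressed in mg/mL.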

[13] = Oral bioavailability in rat; assay type: ADME, organism-based; conditions: in vivo; outline: as §3

Structure (SMILES): O=C(/C=C/c1ccccc1[N+](=O)[O-])N1CCN(Cc2ccc(F)cc2)CC1
inhibition at 10 µM (CHO [1]): 88.6%

Structure (SMILES): O=C(/C=C/C=C/c1ccccc1Cl)N1CCCN(Cc2ccc(F)cc2)CC1
inhibition at 10 µM (CHO [1]): 37.8%

Structure (SMILES): CCOc1cc2c(cc1C(=O)NC)C(=N)N(CC(=O)c1cc(C(C)(C)C)c(O)c(C(C)(C)C)c1)C2
Activity (Rattus norvegicus [2]): 43%
pKb (Platelet): 8.18
Activity (Rattus norvegicus [3]): 27%
Kb (CHO [4]): 141 nM

Structure (SMILES): O=C(/C=C/c1ccccc1[N+](=O)[O-])N1CCN(Cc2ccncc2)CC1
inhibition at 10 µM (CHO [1]): 0%

Structure (SMILES): O=C(/C=C/c1c(F)cccc1F)N1CCN(Cc2ccc(F)c(F)c2)CC1
inhibition at 10 µM (CHO [1]): 73.1%

Selectivity ratio [5]: 5
Selectivity ratio [6]: 15
half-life [7]: 2.78 h
pKb [8]: 5.6
pKb [9]: 4.93
pKb [10]: 4.39
clearance [11]: 6 mL/min/kg
solubility [12]: 2500 µg/mL (≈ 7.26 mM)
bioavailability [13]: 42%
Structure (SMILES): N#Cc1ccccc1/C=C/C=C/C(=O)N1CCN(c2ccccn2)CC1
Activity (Rattus norvegicus [2]): 54%
pKb (Platelet): 5.3
inhibition at 10 µM (CHO [1]): 98.7%
Activity (Rattus norvegicus [3]): 58%
Kb (CHO [4]): 324 nM

Structure (SMILES): O=C(/C=C/C=C/c1ccccc1[N+](=O)[O-])N1CCN(C2CCCC2)CC1
Activity (Rattus norvegicus [2]): 7%
pKb (Platelet): 5.5
inhibition at 10 µM (CHO [1]): 91.7%
Activity (Rattus norvegicus [3]): 44%
Kb (CHO [4]): 69.2 nM

Structure (SMILES): O=C(/C=C/c1ccccc1[N+](=O)[O-])N1CCCN(Cc2ccc(F)cc2)CC1
inhibition at 10 µM (CHO [1]): 38.2%

Structure (SMILES): N#Cc1ccccc1/C=C/C(=O)N1CCN(C(=O)C2CCCCCC2)CC1
pKb (Platelet): 5.17
inhibition at 10 µM (CHO [1]): 92.6%
Activity (Rattus norvegicus [3]): 19%
Kb (CHO [4]): 87.1 nM

Structure (SMILES): N#Cc1ccc(N2CCN(C(=O)/C=C/c3ccccc3[N+](=O)[O-])CC2)cc1
inhibition at 10 µM (CHO [1]): 18.8%

Structure (SMILES): O=C(/C=C/C=C/c1ccccc1[N+](=O)[O-])N1CCN(c2ccccc2)CC1
pKb (Platelet): 5.65
inhibition at 10 µM (CHO [1]): 100%
Activity (Rattus norvegicus [3]): 3%
Kb (CHO [4]): 58.9 nM

Structure (SMILES): O=C(/C=C/c1ccccc1[N+](=O)[O-])N1CCN(C(=O)NC2CCCCC2)CC1
inhibition at 10 µM (CHO [1]): 39.2%

Structure (SMILES): O=C(/C=C/c1ccccc1Cl)N1CCN(Cc2ccc(F)cc2)CC1
Activity (Rattus norvegicus [2]): 59%
Selectivity ratio [5]: 5
Selectivity ratio [6]: 15
pKb (Platelet): 5.52
inhibition at 10 µM (CHO [1]): 92.8%
half-life [7]: 2.17 h
pKb [8]: 5.55
Activity (Rattus norvegicus [3]): 28%
pKb [9]: 4.91
pKb [10]: 4.45
clearance [11]: 40 mL/min/kg
Kb (CHO [4]): 214 nM
solubility [12]: 1700 µg/mL (≈ 4.74 mM)
bioavailability [13]: 43%

Structure (SMILES): O=C(CCc1ccccc1[N+](=O)[O-])N1CCN(Cc2ccc(F)cc2)CC1
inhibition at 10 µM (CHO [1]): 45.3%

Structure (SMILES): O=C(/C=C/c1ccccc1[N+](=O)[O-])N1CCC(NCc2ccc(F)cc2)CC1
inhibition at 10 µM (CHO [1]): 0%

Structure (SMILES): O=C(/C=C/c1ccccc1[N+](=O)[O-])N1CCN(S(=O)(=O)c2ccccc2F)CC1
inhibition at 10 µM (CHO [1]): 0%

Structure (SMILES): Cc1ccc(CN2CCN(C(=O)/C=C/c3c(F)cccc3F)CC2)cc1C
inhibition at 10 µM (CHO [1]): 65.3%

Structure (SMILES): O=C(/C=C/c1ccccc1Br)N1CCN(Cc2ccc(F)cc2)CC1
inhibition at 10 µM (CHO [1]): 93.1%

Structure (SMILES): Nc1ccccc1/C=C/C(=O)N1CCN(Cc2ccc(F)cc2)CC1
inhibition at 10 µM (CHO [1]): 7.4%

Structure (SMILES): O=C(/C=C/c1ccccc1Cl)C1CCN(Cc2ccc(F)cc2)CC1
inhibition at 10 µM (CHO [1]): 15.8%

Structure (SMILES): Cc1cccc(CN2CCN(C(=O)/C=C/c3c(F)cccc3F)CC2)c1
inhibition at 10 µM (CHO [1]): 86.2%

Structure (SMILES): O=C(C#Cc1ccccc1[N+](=O)[O-])N1CCN(Cc2ccc(F)cc2)CC1
inhibition at 10 µM (CHO [1]): 28.6%

Structure (SMILES): O=C(/C=C/c1ccccc1[N+](=O)[O-])N1CCN(c2cccc(Cl)c2)CC1
inhibition at 10 µM (CHO [1]): 97.1%

Structure (SMILES): O=C(/C=C/c1c(F)cccc1F)N1CCN(C(=O)C2CCCCCC2)CC1
Activity (Rattus norvegicus [2]): 0%
inhibition at 10 µM (CHO [1]): 98.9%
Activity (Rattus norvegicus [3]): 14%
Kb (CHO [4]): 214 nM

Structure (SMILES): N#Cc1ccccc1/C=C/C(=O)N1CCN(Cc2ccc(F)cc2)CC1
inhibition at 10 µM (CHO [1]): 85.4%

Structure (SMILES): O=C(/C=C/c1ccccc1[N+](=O)[O-])N1CCN(CC2CCCCC2)CC1
pKb (Platelet): 5.31
inhibition at 10 µM (CHO [1]): 91.5%
Activity (Rattus norvegicus [3]): 29%
Kb (CHO [4]): 490 nM

Structure (SMILES): O=C(/C=C/c1ccccc1[N+](=O)[O-])N1CCN(C(=O)C2CCCCCC2)CC1
inhibition at 10 µM (CHO [1]): 99.9%

Structure (SMILES): O=C(/C=C/c1cccc(Cl)c1)N1CCN(Cc2ccc(F)cc2)CC1
inhibition at 10 µM (CHO [1]): 0.7%

Structure (SMILES): Cc1cccc(CN2CCN(C(=O)/C=C/c3ccccc3[N+](=O)[O-])CC2)c1
inhibition at 10 µM (CHO [1]): 72.4%

Structure (SMILES): O=C(/C=C/C=C/c1ccccc1[N+](=O)[O-])N1CCN(Cc2ccc(F)cc2)CC1
inhibition at 10 µM (CHO [1]): 59.4%

Structure (SMILES): O=C(/C=C/c1ccccc1[N+](=O)[O-])N1CCN(Cc2ccc(F)cc2)C(=O)C1
inhibition at 10 µM (CHO [1]): 26.7%
